Measured values of several laboratories.
Compare with care: the assays were run in different laboratories.
Cell line: HT-29
Effect on: cell growth or viability

Structure (SMILES)	test	conditions	measurement	result
COc1ccc2[nH]cc(CCNc3nccc(Nc4cccc5c4ccn5C)n3)c2c1	fluorescence	72 h	IC50	3.9 nM
N.N.[Cl][Pt][Cl]	SRB	48 h	IC50	20000 nM
O=C(N/N=C1\C(=O)N(Cc2ccccc2)c2ccc(F)cc21)c1cc2ccccc2[nH]1		30 µM	inhibition	94.3%
CCCCCCCC(=O)SCC/C=C/[C@@H]1CC(=O)NCc2nc(cs2)C2=N[C@@](C)(CS2)C(=O)N[C@@H](C(C)C)C(=O)O1	resazurin	48 h	IC50	16.2 nM
COc1cc2c(c3c1C(=O)C[C@@H](c1ccccc1)O3)[C@H]1[C@@H](O2)OC(C)(C)[C@@H]1OC(C)=O	SRB	72 h	IC50	> 10000 nM
c1ccc2c(c1)[I+]c1ccccc1-2	trypan blue	48 h	IC50	~100 nM
COc1c2c(cc3c1OCO3)[C@]13C=C[C@H](OC)C[C@@H]1[N@](C2)C[C@H]3OC(=O)c1ccoc1	WST-1		IC50	> 10000 nM
COc1ccc2c(c1)/C(=N/NC(=O)c1cc3ccccc3[nH]1)C(=O)N2Cc1ccccc1			IC50	2280 nM
COc1c2c(cc3c1OCO3)[C@]13C=C[C@H](OC)C[C@@H]1[N@](C2)C[C@H]3OC(=O)c1ccc2ccccc2c1	WST-1		IC50	> 10000 nM
O=C(N/N=C1\C(=O)N(Cc2ccccc2)c2ccc(Br)cc21)c1cc2ccccc2[nH]1			IC50	2260 nM
COc1cc2c(O[C@@H]3O[C@H](CO)[C@@H](O)[C@H](O)[C@H]3O)c3c(c(-c4ccc5c(c4)OCO5)c2cc1OC)C(=O)OC3			IC50	12000 nM
